In one data set the target is Cytochrome P450 3A5 (Homo sapiens, UniProt P20815). The data set can be described thus: Activity of human CYP3A5 expressed in microsomes isolated from baculovirus infected insect cell assessed as enzyme-mediated 3-(4-((6-methoxy-1-methyl-1H-benzo[d]imidazol-2-yl)methoxy)phenyl)-2-(methylsulfonyl)propanamide formation at 20 uM after 2 hrs by radio-HPLC/LC-MS/MS analysis in presence of NADPH-generating system/SAM. Format: ADME. The method, boiled down:
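cDNA-expressed human CYP3A5 in baculovirus-insect-cell microsomes (1 mg/ml protein) was incubated with [¹⁴C]rivoglitazone (20 μM) in 50 mM potassium phosphate (pH 7.4) or 100 mM Tris-HCl (pH 7.5). NADPH-generating system: 2 mM NADP⁺, 20 mM glucose 6-phosphate, 2 units/ml G6PDH, 10 mM MgCl₂. Incubation ran 2 h at 37°C with shaking; insect-cell control supersomes served as control. Acetonitrile stop, supernatant concentrated, then radio-HPLC, LC-MS and LC-MS/MS.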

Data set [1] concerns the target T1, UDP-glucuronosyltransferase 1A3 (Homo sapiens, UniProt P35503).
T1 sequence (P35503 whole entry): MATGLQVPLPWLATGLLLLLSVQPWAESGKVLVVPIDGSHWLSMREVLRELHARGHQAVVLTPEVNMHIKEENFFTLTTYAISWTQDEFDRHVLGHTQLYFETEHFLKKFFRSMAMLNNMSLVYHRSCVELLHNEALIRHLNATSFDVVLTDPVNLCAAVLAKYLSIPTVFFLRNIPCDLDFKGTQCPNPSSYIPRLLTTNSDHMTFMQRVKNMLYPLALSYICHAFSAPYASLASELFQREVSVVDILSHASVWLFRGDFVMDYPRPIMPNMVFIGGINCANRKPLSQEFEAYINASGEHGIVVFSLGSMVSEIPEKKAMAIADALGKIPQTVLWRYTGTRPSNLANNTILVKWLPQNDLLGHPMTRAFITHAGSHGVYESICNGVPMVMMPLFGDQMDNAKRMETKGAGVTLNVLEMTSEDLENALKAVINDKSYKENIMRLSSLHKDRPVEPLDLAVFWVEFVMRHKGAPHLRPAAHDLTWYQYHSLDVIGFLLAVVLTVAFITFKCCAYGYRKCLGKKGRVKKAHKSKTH
Nature of the data set: Activity of human UGT1A3 expressed in microsomes isolated from baculovirus infected insect cell assessed as enzyme-mediated 3-(4-((6-methoxy-1-methyl-1H-benzo[d]imidazol-2-yl)methoxy)phenyl)-2-(methylsulfinyl)propanamide formation at 20 uM after 4 hrs by radio-HPLC/LC-MS/MS analysis in presence of NADPH-generating system/SAM. Format: ADME.

Data set [2] in a line: Drug metabolism in rat hepatocytes assessed as formation of 5-(4-((6-hydroxy-1-methyl-1H-benzo[d]imidazol-2-yl)methoxy)benzyl)thiazolidine-2,4-dione at 30 uM after 3 hrs by radio-HPLC/LC-MS/MS analysis in presence of NADPH-generating system and NADPH-generating system/SAM. Format: ADME, cell-based, Hepatocyte.
A further data set deals with Cytochrome P450 3A4 (Homo sapiens, UniProt P08684). The data set can be described thus: Activity of human CYP3A4 expressed in microsomes isolated from baculovirus infected insect cell assessed as enzyme-mediated 3-(4-((6-methoxy-1-methyl-1H-benzo[d]imidazol-2-yl)methoxy)phenyl)-2-(methylsulfinyl)propanamide formation at 20 uM after 2 hrs by radio-HPLC/LC-MS/MS analysis in presence of NADPH-generating system/SAM. Format: ADME.
Cytochrome P450 3A4, sequence (P08684 whole entry): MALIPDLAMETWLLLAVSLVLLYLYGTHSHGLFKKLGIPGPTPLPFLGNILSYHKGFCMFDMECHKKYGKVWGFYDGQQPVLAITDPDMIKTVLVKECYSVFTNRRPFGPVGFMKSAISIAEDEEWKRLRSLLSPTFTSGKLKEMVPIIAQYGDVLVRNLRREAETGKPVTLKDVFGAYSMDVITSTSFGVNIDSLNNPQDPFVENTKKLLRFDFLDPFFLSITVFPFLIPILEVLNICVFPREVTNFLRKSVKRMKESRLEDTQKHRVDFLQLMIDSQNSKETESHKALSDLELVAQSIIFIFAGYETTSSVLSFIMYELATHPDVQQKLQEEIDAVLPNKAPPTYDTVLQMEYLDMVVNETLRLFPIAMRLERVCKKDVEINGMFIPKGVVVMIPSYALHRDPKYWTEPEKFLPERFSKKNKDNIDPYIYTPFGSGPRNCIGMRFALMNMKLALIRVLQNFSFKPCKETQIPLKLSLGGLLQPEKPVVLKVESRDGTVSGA

Data set [3] in a line: Drug metabolism in cynomolgus monkey liver microsomes assessed as formation of 3-(4-((6-methoxy-1-methyl-1H-benzo[d]imidazol-2-yl)methoxy)phenyl)-2-(methylthio)propanoic acid at 20 uM after 2 to 4 hrs by radio-HPLC/LC-MS/MS analysis in presence of NADPH-generating system/SAM and UDPGA/SAM. Format: ADME, Macaca fascicularis.
The next data set addresses Cytochrome P450 2D6 (Homo sapiens, UniProt P10635). Nature of the data set: Activity of human CYP2D6 expressed in microsomes isolated from baculovirus infected insect cell assessed as enzyme-mediated 2-((4-((2,4-dioxothiazolidin-5-yl)methyl)phenoxy)methyl)-1-methyl-1H-benzo[d]imidazol-6-yl hydrogen sulfate formation at 20 uM after 2 hrs by radio-HPLC/LC-MS/MS analysis. Format: ADME. The method in brief:
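Baculovirus-insect-cell microsomes expressing the human CYP (1 mg/ml protein) were incubated with [14C]rivoglitazone (20 μM) in 50 mM potassium phosphate (pH 7.4) or 100 mM Tris-HCl (pH 7.5) with an NADPH-generating system (2 mM NADP+, 20 mM glucose 6-phosphate, 2 units/ml G6PDH, 10 mM MgCl2) for 2 h at 37°C. Insect-cell control supersomes served as the control. Reactions were stopped with acetonitrile, and the concentrated supernatants were analysed by radio-HPLC, LC-MS and LC-MS/MS.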

In data set [4] the target is T2, UDP-glucuronosyltransferase 1A9 (Homo sapiens, UniProt O60656).
T2 sequence (O60656 whole entry): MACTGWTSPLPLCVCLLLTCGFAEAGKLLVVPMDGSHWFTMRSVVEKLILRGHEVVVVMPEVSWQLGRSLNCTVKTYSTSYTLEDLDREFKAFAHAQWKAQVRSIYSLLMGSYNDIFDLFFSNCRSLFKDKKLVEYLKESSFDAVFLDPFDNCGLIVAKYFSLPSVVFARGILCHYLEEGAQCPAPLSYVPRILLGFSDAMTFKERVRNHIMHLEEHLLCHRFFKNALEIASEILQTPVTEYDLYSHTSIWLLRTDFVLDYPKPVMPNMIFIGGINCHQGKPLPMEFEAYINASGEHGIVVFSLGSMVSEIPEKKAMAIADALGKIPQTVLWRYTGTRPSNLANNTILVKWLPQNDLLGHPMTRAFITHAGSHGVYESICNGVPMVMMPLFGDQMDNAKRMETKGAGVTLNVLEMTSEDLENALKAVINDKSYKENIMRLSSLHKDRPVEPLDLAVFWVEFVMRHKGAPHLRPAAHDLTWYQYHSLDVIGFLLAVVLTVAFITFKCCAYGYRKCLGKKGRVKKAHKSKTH
The data set can be described thus: Activity of human UGT1A9 expressed in microsomes isolated from baculovirus infected insect cell assessed as enzyme-mediated (2S,3S,4S,5R,6R)-6-((1-carboxy-2-(4-((6-methoxy-1-methyl-1H-benzo[d]imidazol-2-yl)methoxy)phenyl)ethylthio)carbonylamino)-3,4,5-trihydroxytetrahydro-2H-pyran-2-carboxylic acid formation at 20 uM after 4 hrs by radio-HPLC/LC-MS/MS analysis in presence of UDPGA. Format: ADME.

Another data set has as its system Hepatocyte. Nature of the data set: Drug level in human hepatocytes treated with [14C]-rivoglitazone at 30 uM after 3 hrs by radio-HPLC/LC-MS/MS analysis in presence of UDPGA, UDPGA/SAM and NADPH-generating system. Format: ADME, cell-based.

Cytochrome P450 2D6, sequence (P10635 whole entry): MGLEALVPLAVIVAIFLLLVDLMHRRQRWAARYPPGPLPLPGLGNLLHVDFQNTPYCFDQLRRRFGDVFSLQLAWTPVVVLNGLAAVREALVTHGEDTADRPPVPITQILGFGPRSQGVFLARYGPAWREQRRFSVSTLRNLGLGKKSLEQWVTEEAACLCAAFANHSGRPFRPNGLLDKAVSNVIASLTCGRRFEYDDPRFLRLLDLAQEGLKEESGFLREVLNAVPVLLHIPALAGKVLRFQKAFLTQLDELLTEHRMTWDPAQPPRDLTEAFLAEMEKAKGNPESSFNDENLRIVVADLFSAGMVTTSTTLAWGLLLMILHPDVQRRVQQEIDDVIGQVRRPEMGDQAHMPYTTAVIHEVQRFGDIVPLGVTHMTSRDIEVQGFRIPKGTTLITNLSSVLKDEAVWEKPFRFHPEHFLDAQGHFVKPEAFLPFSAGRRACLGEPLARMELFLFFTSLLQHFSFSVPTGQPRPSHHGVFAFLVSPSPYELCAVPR
Cytochrome P450 3A5, sequence (P20815 whole entry): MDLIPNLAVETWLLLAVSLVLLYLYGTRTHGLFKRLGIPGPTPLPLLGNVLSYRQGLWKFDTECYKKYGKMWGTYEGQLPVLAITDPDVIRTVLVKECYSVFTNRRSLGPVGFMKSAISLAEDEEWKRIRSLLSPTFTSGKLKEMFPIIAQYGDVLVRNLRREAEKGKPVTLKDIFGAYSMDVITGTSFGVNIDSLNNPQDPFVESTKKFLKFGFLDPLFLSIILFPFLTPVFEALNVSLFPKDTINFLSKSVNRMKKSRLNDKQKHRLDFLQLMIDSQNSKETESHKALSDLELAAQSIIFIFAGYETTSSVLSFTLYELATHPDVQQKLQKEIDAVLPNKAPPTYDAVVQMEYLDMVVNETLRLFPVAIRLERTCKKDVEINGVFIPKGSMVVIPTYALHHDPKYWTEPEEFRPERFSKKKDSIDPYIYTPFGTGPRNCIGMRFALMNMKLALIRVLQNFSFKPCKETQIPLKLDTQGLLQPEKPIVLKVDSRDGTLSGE

As for `COc1ccc2nc(COc3ccc(C[14CH]4SC(=O)NC4=O)cc3)n(C)c2c1.Cl` (racemic), the Drug metabolism result on Cytochrome P450 3A5 is “metabolite_not_detected”; in data set [1], “metabolite_not_detected”; in data set [2], “metabolite_detected”; at Cytochrome P450 3A4, “metabolite_not_detected”; in data set [3] it was “metabolite_detected”; on Cytochrome P450 2D6 it was “metabolite_not_detected”. The Drug metabolism entry in data set [4] was “metabolite_not_detected”.
Regarding `COc1ccc2nc(COc3ccc(CC(S)C(=O)O)cc3)n(C)c2c1` (stereo not drawn), in the data set with Hepatocyte, the Drug metabolism entry is recorded as “metabolite_not_detected”.

The values are drawn from ChEMBL document CHEMBL3526048, “In vitro metabolism of rivoglitazone, a novel peroxisome proliferator-activated receptor γ agonist, in rat, monkey, and human liver microsomes and freshly isolated hepatocytes” (Drug Metab Dispos, 2011).
